Measured values as given in ChEMBL document CHEMBL1137729, “Synthesis, evaluation and 3D QSAR analysis of novel estradiol-RGD octapeptide conjugates with oral anti-osteoporosis activity” (Eur J Med Chem, 2009).
Residues, ends and D or L forms follow the SMILES beside them. *: point of attachment. Acetyl(estradiol-3-yloxy) = C[C@]12CC[C@@H]3c4ccc(OCC(=O)*)cc4CC[C@H]3[C@@H]1CC[C@@H]2O

Experiments:
Mus musculus [1] = assay: Antiosteoporosis activity in ovariectomized ICR mouse assessed as calcium content in femur at 110.3 nmol/kg, po treated for 4 weeks measured after 1 day of last treatment by o-methyl-phenolphthalein; type: functional
Summary of the method: (§1)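 Female mice, ovariectomized (sham: laparotomy only); from day 5 post-surgery dosed orally once daily with 110.3 nmol/kg in 0.2 ml 0.5% carboxymethylcellulose for 4 weeks (vehicle to OVX/sham). Left femur taken the day after the last dose, cleaned of muscle, length measured, defatted in chloroform–methanol (2:1, 2×3 h), dried 120 °C 6 h and weighed, ashed 800 °C 8 h and weighed. Mineral content = ash/dry weight; femur ash dissolved in 6 N HCl, diluted, calcium by o-methylphenolphthalein complexone. n = 12.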

Mus musculus [2] = assay: Toxicity in ovariectomized ICR mouse assessed as effect on uterine weight at 110.3 nmol/kg, po treated for 4 weeks measured after 1 day of last treatment; type: organism-based; settings: in vivo, 24 h
Summary of the method: (§2)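 OVX mice dosed orally once daily with 110.3 nmol/kg in 0.5% carboxymethylcellulose for 4 weeks. The day after the last dose, mice were anesthetized with pentobarbital (40.0 mg/kg ip) and killed; uteri, lungs, livers and spleens were removed and weighed directly and their morphology noted.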

Mus musculus [3] = assay: Antiosteoporosis activity in ovariectomized ICR mouse assessed as calcium level in serum at 110.3 nmol/kg, po treated for 4 weeks measured after 1 day of last treatment by o-methyl-phenolphthalein method; type: functional
Summary of the method: (§3)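 Ovariectomized female mice dosed orally with 110.3 nmol/kg in 0.5% carboxymethylcellulose once daily for 4 weeks, starting day 5 after surgery. Blood taken from the orbit the day after the last dose, stood 30 min, centrifuged 3000g for 20 min, serum stored at −20 °C. Calcium read by o-methylphenolphthalein complexone; phosphorus by molybdenum blue.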

Mus musculus [4] = assay: Antiosteoporosis activity in ovariectomized ICR mouse assessed as phosphorous level in serum at 110.3 nmol/kg, po treated for 4 weeks measured after 1 day of last treatment by molybdenum blue method; type: functional; summary of the method: as §3
Mus musculus [5] = assay: Antiosteoporosis activity in ovariectomized ICR mouse assessed as mineral content in femur at 110.3 nmol/kg, po treated for 4 weeks measured after 1 day of last treatment; type: functional; summary of the method: as §1
Mus musculus [6] = assay: Antiosteoporosis activity in ovariectomized ICR mouse assessed as weight of dry femur at 110.3 nmol/kg, po treated for 4 weeks measured after 1 day of last treatment; type: functional
Summary of the method: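 Left femur taken the day after the last dose, cleaned of muscle, length measured, defatted in chloroform–methanol (2:1, 2×3 h), dried 120 °C 6 h and weighed, ashed 800 °C 8 h and weighed. Mineral content = ash/dry weight; femur ash dissolved in 6 N HCl, diluted, calcium by o-methylphenolphthalein complexone. n = 12.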

Mus musculus [7] = assay: Toxicity in ovariectomized ICR mouse assessed as spleen weight at 110.3 nmol/kg, po treated for 4 weeks measured after 1 day of last treatment; type: organism-based; settings: in vivo, 24 h; summary of the method: as §2
Mus musculus [8] = assay: Toxicity in ovariectomized ICR mouse assessed as effect on tail bleeding time at 110.3 nmol/kg, po treated for 4 weeks measured after 30 mins of last treatment; type: organism-based; settings: in vivo, 0.5 h
Summary of the method: (§4)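 OVX mice received 110.3 nmol/kg orally in 0.5% carboxymethylcellulose daily for 4 weeks. At 30 and 90 min after the last dose, a 2 mm tail cut was made with the mouse in a tube holder; blood was blotted every 30 s until bleeding stopped, and the time was recorded as bleeding time.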

Mus musculus [9] = assay: Antiosteoporosis activity in ovariectomized ICR mouse assessed as weight of femur ash at 110.3 nmol/kg, po treated for 4 weeks measured after 1 day of last treatment; type: functional; summary of the method: as §1
Mus musculus [10] = assay: Toxicity in ovariectomized ICR mouse assessed as liver weight at 110.3 nmol/kg, po treated for 4 weeks measured after 1 day of last treatment; type: organism-based; settings: in vivo, 24 h; summary of the method: as §2
Mus musculus [11] = assay: Toxicity in ovariectomized ICR mouse assessed as lung weight at 110.3 nmol/kg, po treated for 4 weeks measured after 1 day of last treatment; type: organism-based; settings: in vivo, 24 h; summary of the method: as §2
Mus musculus [12] = assay: Toxicity in ovariectomized ICR mouse assessed as effect on tail bleeding time at 110.3 nmol/kg, po treated for 4 weeks measured after 90 mins of last treatment; type: organism-based; settings: in vivo, 1.5 h; summary of the method: as §4
Mus musculus [13] = assay: Antiosteoporosis activity in ovariectomized ICR mouse assessed as length of femur at 110.3 nmol/kg, po treated for 4 weeks measured after 1 day of last treatment; type: functional; summary of the method: as §1
Mus musculus [14] = assay: Toxicity in ovariectomized ICR mouse assessed as kidney weight at 110.3 nmol/kg, po treated for 4 weeks measured after 1 day of last treatment; type: organism-based; settings: in vivo, 24 h
Mus musculus [15] = assay: Antiosteoporosis activity in ovariectomized ICR mouse assessed as phosphorous content in femur at 110.3 nmol/kg, po treated for 4 weeks measured after 1 day of last treatment by molybdenum blue method; type: functional

Compound: C[C@]12CC[C@@H]3c4ccc(OCC(=O)N[C@@H](CCCNC(=N)N)C(=O)NCC(=O)N[C@@H](CC(=O)O)C(=O)N[C@@H](Cc5ccccc5)C(=O)O)cc4CC[C@H]3[C@@H]1CC[C@@H]2O ({Acetyl(estradiol-3-yloxy)}-RGDF-OH)
- Activity (Mus musculus [1]): 57.42%
- Activity (Mus musculus [2]): 0.067 g
- Activity (Mus musculus [3]): 3.24 mM
- Activity (Mus musculus [4]): 3.19 mM
- Activity (Mus musculus [5]): 0.596%
- Activity (Mus musculus [6]): 53.87 mg
- Activity (Mus musculus [7]): 0.177 g
- Time (Mus musculus [8]): 557 s
- Activity (Mus musculus [9]): 33.56 mg
- Activity (Mus musculus [10]): 1.336 g
- Activity (Mus musculus [11]): 0.112 g
- Time (Mus musculus [12]): 560 s
- Activity (Mus musculus [13]): 1.669 cm
- Activity (Mus musculus [14]): 0.159 g
- Activity (Mus musculus [15]): 20.09%

Compound: C[C@]12CC[C@@H]3c4ccc(OCC(=O)N[C@@H](CCCNC(=N)N)C(=O)NCC(=O)N[C@@H](CC(=O)O)C(=O)N[C@@H](Cc5ccccc5)C(=O)N[C@@H](CCCNC(=N)N)C(=O)NCC(=O)N[C@@H](CC(=O)O)C(=O)N[C@@H](Cc5ccccc5)C(=O)O)cc4CC[C@H]3[C@@H]1CC[C@@H]2O ({Acetyl(estradiol-3-yloxy)}-RGDFRGDF-OH)
- Activity (Mus musculus [1]): 63.92%
- Activity (Mus musculus [2]): 0.061 g
- Activity (Mus musculus [3]): 3.05 mM
- Activity (Mus musculus [4]): 3.01 mM
- Activity (Mus musculus [5]): 0.623%
- Activity (Mus musculus [6]): 56.96 mg
- Activity (Mus musculus [7]): 0.131 g
- Time (Mus musculus [8]): 592 s
- Activity (Mus musculus [9]): 36.74 mg
- Activity (Mus musculus [10]): 1.439 g
- Activity (Mus musculus [11]): 0.119 g
- Time (Mus musculus [12]): 585 s
- Activity (Mus musculus [13]): 1.641 cm
- Activity (Mus musculus [14]): 0.169 g
- Activity (Mus musculus [15]): 21.33%

Compound: C[C@]12CC[C@@H]3c4ccc(OCC(=O)N[C@@H](CCCNC(=N)N)C(=O)NCC(=O)N[C@@H](CC(=O)O)C(=O)N[C@@H](CO)C(=O)O)cc4CC[C@H]3[C@@H]1CC[C@@H]2O ({Acetyl(estradiol-3-yloxy)}-RGDS-OH)
- Activity (Mus musculus [1]): 58.76%
- Activity (Mus musculus [2]): 0.064 g
- Activity (Mus musculus [3]): 3.23 mM
- Activity (Mus musculus [4]): 2.98 mM
- Activity (Mus musculus [5]): 0.605%
- Activity (Mus musculus [6]): 53.89 mg
- Activity (Mus musculus [7]): 0.142 g
- Time (Mus musculus [8]): 582 s
- Activity (Mus musculus [9]): 34.08 mg
- Activity (Mus musculus [10]): 1.492 g
- Activity (Mus musculus [11]): 0.128 g
- Time (Mus musculus [12]): 577 s
- Activity (Mus musculus [13]): 1.646 cm
- Activity (Mus musculus [14]): 0.193 g
- Activity (Mus musculus [15]): 20.24%

Compound: C[C@]12CC[C@@H]3c4ccc(OCC(=O)N[C@@H](CCCNC(=N)N)C(=O)NCC(=O)N[C@@H](CC(=O)O)C(=O)N[C@@H](CO)C(=O)N[C@@H](CCCNC(=N)N)C(=O)NCC(=O)N[C@@H](CC(=O)O)C(=O)N[C@@H](CO)C(=O)O)cc4CC[C@H]3[C@@H]1CC[C@@H]2O ({Acetyl(estradiol-3-yloxy)}-RGDSRGDS-OH)
- Activity (Mus musculus [1]): 63.12%
- Activity (Mus musculus [2]): 0.062 g
- Activity (Mus musculus [3]): 3.01 mM
- Activity (Mus musculus [4]): 2.91 mM
- Activity (Mus musculus [5]): 0.626%
- Activity (Mus musculus [6]): 56.6 mg
- Activity (Mus musculus [7]): 0.133 g
- Time (Mus musculus [8]): 564 s
- Activity (Mus musculus [9]): 36.42 mg
- Activity (Mus musculus [10]): 1.448 g
- Activity (Mus musculus [11]): 0.11 g
- Time (Mus musculus [12]): 559 s
- Activity (Mus musculus [13]): 1.657 cm
- Activity (Mus musculus [14]): 0.17 g
- Activity (Mus musculus [15]): 21.56%

Compound: CC(C)[C@H](NC(=O)[C@H](CC(=O)O)NC(=O)CNC(=O)[C@H](CCCNC(=N)N)NC(=O)COc1ccc2c(c1)CC[C@@H]1[C@@H]2CC[C@]2(C)[C@@H](O)CC[C@@H]12)C(=O)O ({Acetyl(estradiol-3-yloxy)}-RGDV-OH)
- Activity (Mus musculus [1]): 57.84%
- Activity (Mus musculus [2]): 0.064 g
- Activity (Mus musculus [3]): 3.22 mM
- Activity (Mus musculus [4]): 2.99 mM
- Activity (Mus musculus [5]): 0.611%
- Activity (Mus musculus [6]): 53.97 mg
- Activity (Mus musculus [7]): 0.133 g
- Time (Mus musculus [8]): 569 s
- Activity (Mus musculus [9]): 33.99 mg
- Activity (Mus musculus [10]): 1.4 g
- Activity (Mus musculus [11]): 0.109 g
- Time (Mus musculus [12]): 577 s
- Activity (Mus musculus [13]): 1.67 cm
- Activity (Mus musculus [14]): 0.167 g
- Activity (Mus musculus [15]): 20.24%
